Activity calls are given as the source filed them.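 Rule for the calls: active = compounds whose fitted half-maximal concentration for reducing fibroblast viability is 100 µM or lower; inactive = the rest.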
System: LL 47 lung fibroblast viability, ATP luminescence
Experiment: LL 47 lung fibroblast growth inhibition, concentration-response, selectivity test for endothelial growth inhibitor program, cellular, luminescent ATP readout (AID 821)
Method in brief: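 Material – LL 47 human lung fibroblasts · Input – 1,150 cells/well · Doses – compound concentration series from 0.039 to 20 µM, 0.2% DMSO · Timing – 72 h exposure, 37 °C · Detection – CellTiter-Glo luminescence · Read-out basis – percent viability relative to untreated wells, EC50 via 4-parameter fit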

| Compound | EC50 |
| --- | --- |
| Cc1cc(NC(=O)CSc2nc3c(sc4ccccc43)c(=O)n2CCCN2CCOCC2)n[nH]1 | > 10 µM (inactive) |
| O=C(Nc1nc(NC(=O)c2ccco2)n(-c2ccccc2)n1)c1ccccc1 | 11.5 µM |
| CCOC(=O)c1cnc(-n2nc(C)cc2C)nc1NC1CCCCC1 | 14.2 µM |
| O=S1(=O)C=C(Sc2nnc(-c3ccccc3)o2)c2ccccc21 | 1.71 µM |
| CCN(CC)c1ccc2c(c1)oc(=O)c1c(Cl)cc(=O)oc12 | 7.29 µM |
| Cn1c2ccccc2c(=O)c2c(=O)n(C3CCCCC3)c(-c3cccs3)nc21 | 14.2 µM |
| Cc1nc(S(=O)(=O)N(C)c2ccccc2)c(C#N)c(C)c1Cl | 18.7 µM |
| O=C(Oc1cccc2cccnc12)c1ccc2c(c1)OCCO2 | 6.78 µM |
| CCC(C)(C)NC(=O)C(c1ccc(C)o1)N(Cc1cccs1)C(=O)Cn1nnc2ccccc21 (stereo not given) | 13.9 µM |
| Cc1oc(-c2ccc(Cl)cc2)nc1CN1CCC(C(=O)N2CCN(Cc3ccccc3)CC2)CC1 | 17.5 µM |
| Oc1ccc(Cl)cc1-c1cc(-c2ccco2)[nH]n1 | > 10 µM (inactive) |
| N#CCC(=O)Nc1ncn(Cc2ccccc2Cl)n1 | 19.7 µM |
| CCn1c(=O)cc(C(=O)OC)sc1=Nc1ccc(F)c(F)c1 | 17.4 µM |
| CSc1nncc(=O)[nH]1 | 13.1 µM |
| O=[N+]([O-])c1ccc(Sc2cccc3cccnc23)c([N+](=O)[O-])c1 | 5.03 µM |
| Cn1cc(/C=N/n2cnc3scc(-c4ccccc4)c3c2=O)c2ccccc21 | 12.9 µM |
| COc1ccc(C(=O)Nc2ccccc2C(=O)N(Cc2ccco2)C(C(N)=O)C(C)C)cc1 (stereo not given) | 17.4 µM |
| CCC(C)(C)n1nnnc1C(c1cc2cc(C)cc(C)c2[nH]c1=O)N1CCN(Cc2ccc3c(c2)OCO3)CC1 (stereo not given) | 9.88 µM |
| CC(=O)SC(C[N+](=O)[O-])c1cn(C(C)=O)c2ccccc12 (stereo not given) | 11.7 µM |
| CCN1CCN(c2cc(C)c3cc(NC(=O)c4ccc(OC)c(OC)c4)ccc3n2)CC1 | 15.2 µM |
| CN=C1c2cc3cc(OC)ccc3n2CCN1Cc1ccccc1 | 18.1 µM |
| Cc1ccc(S(=O)(=O)N2CCCN(S(=O)(=O)c3ccc(C(F)(F)F)cc3)CC2)cc1 | 16.1 µM |
| Cc1cccc(CS(=O)(=O)c2nnc([C@H](Cc3ccccc3)NC(=O)OC(C)(C)C)o2)c1 | 16.7 µM |
| O=C(CN1CCCC1)Nc1ccc(-c2nc3cc(NC(=O)CN4CCCC4)ccc3o2)cc1 | 7.33 µM |
| Cc1cc(NC(=O)c2cc(-c3ccncc3)nc3c(C)cccc23)no1 | 9.48 µM |
| Cc1nn(-c2nc3ccccc3s2)c(N)c1Sc1ccc(F)cc1 | 12.8 µM |
| CCOc1cc(N2CCOCC2)c(OCC)cc1NC(=O)COc1cccc2cccnc12 | 6.41 µM |

| Compound | EC50 |
| --- | --- |
| Cc1ccc2oc3c(c(=O)c2c1)C(c1cccc(Br)c1)N(Cc1ccco1)C3=O (stereo not given) | 18.3 µM |
| CCn1c(SCC(=O)Nc2cc(C)on2)nc2sc3c(c2c1=O)CCCC3 | > 10 µM (inactive) |
| CCc1ccc(-c2nc(CN3CCC(C(=O)N4CCN(c5ccccc5)CC4)CC3)c(C)o2)cc1 | 18.7 µM |
| COc1ccc(-c2cc(C#N)nc(N3CCNCC3)n2)cc1 | 11.8 µM |
| O=C1CSC(=S)N1Cc1cccnc1 | 9.72 µM |
| O=C(Nc1nnc(-c2ccccc2SCc2ccccc2F)s1)Nc1ccccc1F | 16.2 µM |
| COC(=O)CCS(=O)(=O)c1nc(-c2ccccc2)cc(C(F)(F)F)n1 | 14.4 µM |
| Cc1ccc(C)n1NC(=O)c1ccccc1O | 10.3 µM |
| O=C(c1ccc(F)cc1)C(CN1CCOCC1)c1ccccc1 (stereo not given) | 6.42 µM |
| O=c1[nH]c(Nc2nc3ccccc3o2)nc2c1CCCC2 | 4.52 µM |
| Cc1cc(C)c2ccc(N)nc2c1O | 2.82 µM |
| Cc1sc2nc(SCC(=O)C(C)(C)C)n(Cc3ccco3)c(=O)c2c1C | 16.9 µM |
| O=c1cc(-c2ccccc2)[nH]n1-c1nc2ccccc2[nH]1 | 5.6 µM |
| C=CCn1c(SCC(=O)c2c(N)n(CCC)c(=O)n(C)c2=O)nc2sc(CC)cc2c1=O | 15.3 µM |
| O=C(Nc1nccs1)c1c(O)c2cccc3c2n(c1=O)CCC3 | 15.2 µM |
| COc1ccc(C(=O)Oc2c(CN3CCOCC3)cc(Cl)c3cccnc23)cc1 | 6.15 µM |
| Cn1c(=O)n(C)c2cc(NC(=O)CCl)ccc21 | 10 µM |
| COc1ccc(CC(=O)Nc2ccc(-c3nnc(-c4ccc(C)cc4)o3)cc2)cc1 | 12.8 µM |
| Cc1ccc(-c2csc3ncnc(Sc4nnc(CN5CCCCCC5=O)o4)c23)cc1 | 5.46 µM |
| COc1ccc(NC(=O)/C(Cl)=C(/Cl)S(=O)(=O)Cc2ccccc2)cn1 | 6.19 µM |
| N#Cc1c(NCCN)nc(-c2ccco2)c2c1CCCC2 | 11.7 µM |
| COc1ccc(C2=Nn3c(nnc3C3CCCCC3)SC2)cc1OC | 14.1 µM |
| CCOC(=O)c1cnc(-n2nc(C)cc2C)nc1Nc1ccc(N(C)C)cc1 | 14.6 µM |
| C=CCOC(=O)C1=C(C)NC(SCC(=O)Nc2ccc(C)c(Cl)c2)=C(C#N)C1c1ccco1 (stereo not given) | 7.76 µM |
| COc1cc(C(C[N+](=O)[O-])c2c(-c3ccccc3)cc3ccccn23)cc(OC)c1OC (stereo not given) | 18.7 µM |
| O=C(Oc1cccc2cccnc12)c1cccs1 | 4.21 µM |
| COc1ccc(-n2nnnc2S(=O)(=O)CC(=O)N2CCCCC2)cc1 | 6.12 µM |

| Compound | EC50 |
| --- | --- |
| COc1ccc(-c2nnc(Nc3nc4c(OC)cccc4s3)o2)cc1 | > 10 µM (inactive) |
| Cc1cccc(N2CCN(C(=O)Cn3sc4nc(C)cc(C)c4c3=O)CC2C)c1 (stereo not given) | 9.93 µM |
| CCCCN(C)S(=O)(=O)c1ccc(C(=O)Nc2nnc(-c3cccs3)o2)cc1 | 11.5 µM |
| Oc1c(CN2CCN(c3ccccn3)CC2)cc(Cl)c2cccnc12 | 5.46 µM |
| O=C(c1nn2c(C(F)(F)F)cc(-c3ccco3)nc2c1Br)N1CCCc2ccccc21 | 4.78 µM |
| CC(=O)Nc1ccc(NC2=Nc3ccccc3N3C2=Nc2c(c(C)nn2-c2ccccc2)C3c2ccccc2)cc1 (stereo not given) | 12.2 µM |
| CCOC(=O)c1cnc(-n2nc(C)cc2C)nc1NCCc1ccccc1 | 14.2 µM |
| O=S(=O)(CCN(CCS(=O)(=O)C(F)(F)F)CC1CCCO1)C(F)(F)F (stereo not given) | 5.88 µM |
| Cn1c(=O)n(C)c2cc(C(=O)Nc3ccc4c(c3)OCO4)ccc21 | 12.9 µM |
| O=C1CC(c2ccco2)Cc2nc(Nc3nc(-c4ccccc4)c4ccccc4n3)ncc21 (stereo not given) | 14 µM |
| CC1(C)Cc2c(c(N3CCOCC3)nc3snc(N)c23)CO1 | 10.9 µM |
| O=C(/C=C/c1ccc(Cl)cc1)c1cccnc1 | 19.7 µM |
| Fc1ccc2c(Cl)c(-c3nnc(-c4cccs4)o3)sc2c1 | 11.4 µM |
| CC(C)CNC(=O)c1coc(=O)c(Br)c1 | 20.5 µM |
| COc1ccc(S(=O)(=O)N2N=C(C)Oc3ccccc3C2=O)cc1 | 19.5 µM |
| CCc1[nH]nc2c1C(c1ccc(Br)s1)C(C#N)=C(N)O2 (stereo not given) | 13.6 µM |
| COc1cc(/C=C(/C(=O)c2cccs2)c2nc3ccccc3[nH]2)cc(OC)c1O | 8.69 µM |
| CCOc1ccccc1-n1c(CN2CCN(C(=O)c3ccco3)CC2)nc2ccccc2c1=O | 5.7 µM |
| O=C(Cc1sc(-c2ccccc2Cl)nc1-c1ccccc1)Nc1ccc(F)cc1 | 19.4 µM |
| COc1cc(NC(=O)Nc2cccc(Cl)c2)c(OC)cc1NC(=O)CN1CCCCC1 | 20.3 µM |
| CN(CCO)c1cc(Sc2nc3ccccc3s2)c2nonc2c1[N+](=O)[O-] | 18.6 µM |
| O=C(Oc1ccccc1-c1nnco1)c1ccc(Cl)cc1 | 5.03 µM |
| N#Cc1cc2sc3nnc(-c4ccncc4)n3c2cc1C#N | 15.6 µM |
| CN(C)C(=O)CSc1cccc2cccnc12 | 13.7 µM |
| COC(=O)C1=C(O)/C(=C\c2ccc(CNC(=O)C(=O)Nc3ccc(C)cc3)o2)N=C1C | 9.27 µM |
| CC1=CC(C)(C)Nc2ccc(OC(=O)CN3C(=O)C4CCCCC4C3=O)cc21 (stereo not given) | 12.4 µM |
